Screening data deposited in PubChem BioAssay by several laboratories.
PTEN del growth – PTEN-deleted cell growth suppression; viability, % at 10 µM; hit rate 1.2% among 140,000; HCT116 PTEN-null viability, CellTiter-Glo, 60 h; stronger effect = lower value;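 active means viability at or below a set limit, 4 SD under the median of all tested compounds, cut at about 3.7% in these data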;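 further: PTEN knockout HCT116 line with beta catenin targeted HCT116 as companion control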
bCat KO growth – beta-catenin-lacking colon tumor cell growth suppression. AID 818. HCT116 beta-catenin knockout viability, CellTiter-Glo, 60 h; stronger effect = lower value. hit rate 1.5% among 140,000. viability, % at 10 µM;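 active means viability at or under a set limit, the compound median less 4 SD, cut at about 6% in these data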;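 further: 0% = Hyamine 1622 control at 20 µM and 100% = untreated cell control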
H69AR growth 86K – growth inhibitors of human H69AR lung tumor cells; AID 598; hit rate 6% among 85,000; viability, % at 10 µM; H69AR lung tumor viability, ATP luminescence, 72 h; stronger effect = lower value;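 active means viability at or below 40%; inactive means viability above 40%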;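 further: multidrug resistant small cell line overexpressing MRP-1 efflux transporter; 100% = mean luminescence of untreated control wells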
HUVEC prolif 384 – inhibitors of human endothelial cell proliferation. HUVEC proliferation, CellTiter-Glo luminescence, 72 h; stronger effect = lower value. viability, % at 10 µM (by protocol). hit rate 1.1% among 86,000;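 active means viability at or below 30%; inactive means viability above 30%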;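 further: 100% = median luminescence of DMSO-only cell control wells on each plate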
Fibroblast inh – blocks proliferation of human lung fibroblasts; LL 47 human lung fibroblast viability, ATP luminescence; stronger effect = lower value; viability, % at 10 µM; hit rate 1.1% among 85,000;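 active means viability at or below 50% in the single dose screen; inactive means viability above 50%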;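 further: compound exposure lasted 72 h before the ATP readout; 100% = median luminescence of untreated cell-only wells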
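Times – overnight cell rest, 72 h compound treatment at 37 °C · Test system – human lung fibroblast line LL 47, low passage · Amount – 1,150 cells in each well · Controls – cell-only wells, no compound · Doses – 0.1% DMSO in all compound wells · Measured by – CellTiter-Glo luminescence · Buffer or medium – IMEM plus 15% FBS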
Cav3 T inh – blocks human Cav3.2 T-type calcium channel; O95180; Cav3.2-expressing cells, Fluo-4 calcium fluorescence FDSS; stronger effect = lower value; B-score at 10 µM; hit rate 4% among 100,000; AID 449739;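 active means single-dose well whose peak fluorescence ratio is a statistical outlier from its plate by either plate-standardised score or position-corrected B-score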
Target sequence (O95180 whole entry, looked up): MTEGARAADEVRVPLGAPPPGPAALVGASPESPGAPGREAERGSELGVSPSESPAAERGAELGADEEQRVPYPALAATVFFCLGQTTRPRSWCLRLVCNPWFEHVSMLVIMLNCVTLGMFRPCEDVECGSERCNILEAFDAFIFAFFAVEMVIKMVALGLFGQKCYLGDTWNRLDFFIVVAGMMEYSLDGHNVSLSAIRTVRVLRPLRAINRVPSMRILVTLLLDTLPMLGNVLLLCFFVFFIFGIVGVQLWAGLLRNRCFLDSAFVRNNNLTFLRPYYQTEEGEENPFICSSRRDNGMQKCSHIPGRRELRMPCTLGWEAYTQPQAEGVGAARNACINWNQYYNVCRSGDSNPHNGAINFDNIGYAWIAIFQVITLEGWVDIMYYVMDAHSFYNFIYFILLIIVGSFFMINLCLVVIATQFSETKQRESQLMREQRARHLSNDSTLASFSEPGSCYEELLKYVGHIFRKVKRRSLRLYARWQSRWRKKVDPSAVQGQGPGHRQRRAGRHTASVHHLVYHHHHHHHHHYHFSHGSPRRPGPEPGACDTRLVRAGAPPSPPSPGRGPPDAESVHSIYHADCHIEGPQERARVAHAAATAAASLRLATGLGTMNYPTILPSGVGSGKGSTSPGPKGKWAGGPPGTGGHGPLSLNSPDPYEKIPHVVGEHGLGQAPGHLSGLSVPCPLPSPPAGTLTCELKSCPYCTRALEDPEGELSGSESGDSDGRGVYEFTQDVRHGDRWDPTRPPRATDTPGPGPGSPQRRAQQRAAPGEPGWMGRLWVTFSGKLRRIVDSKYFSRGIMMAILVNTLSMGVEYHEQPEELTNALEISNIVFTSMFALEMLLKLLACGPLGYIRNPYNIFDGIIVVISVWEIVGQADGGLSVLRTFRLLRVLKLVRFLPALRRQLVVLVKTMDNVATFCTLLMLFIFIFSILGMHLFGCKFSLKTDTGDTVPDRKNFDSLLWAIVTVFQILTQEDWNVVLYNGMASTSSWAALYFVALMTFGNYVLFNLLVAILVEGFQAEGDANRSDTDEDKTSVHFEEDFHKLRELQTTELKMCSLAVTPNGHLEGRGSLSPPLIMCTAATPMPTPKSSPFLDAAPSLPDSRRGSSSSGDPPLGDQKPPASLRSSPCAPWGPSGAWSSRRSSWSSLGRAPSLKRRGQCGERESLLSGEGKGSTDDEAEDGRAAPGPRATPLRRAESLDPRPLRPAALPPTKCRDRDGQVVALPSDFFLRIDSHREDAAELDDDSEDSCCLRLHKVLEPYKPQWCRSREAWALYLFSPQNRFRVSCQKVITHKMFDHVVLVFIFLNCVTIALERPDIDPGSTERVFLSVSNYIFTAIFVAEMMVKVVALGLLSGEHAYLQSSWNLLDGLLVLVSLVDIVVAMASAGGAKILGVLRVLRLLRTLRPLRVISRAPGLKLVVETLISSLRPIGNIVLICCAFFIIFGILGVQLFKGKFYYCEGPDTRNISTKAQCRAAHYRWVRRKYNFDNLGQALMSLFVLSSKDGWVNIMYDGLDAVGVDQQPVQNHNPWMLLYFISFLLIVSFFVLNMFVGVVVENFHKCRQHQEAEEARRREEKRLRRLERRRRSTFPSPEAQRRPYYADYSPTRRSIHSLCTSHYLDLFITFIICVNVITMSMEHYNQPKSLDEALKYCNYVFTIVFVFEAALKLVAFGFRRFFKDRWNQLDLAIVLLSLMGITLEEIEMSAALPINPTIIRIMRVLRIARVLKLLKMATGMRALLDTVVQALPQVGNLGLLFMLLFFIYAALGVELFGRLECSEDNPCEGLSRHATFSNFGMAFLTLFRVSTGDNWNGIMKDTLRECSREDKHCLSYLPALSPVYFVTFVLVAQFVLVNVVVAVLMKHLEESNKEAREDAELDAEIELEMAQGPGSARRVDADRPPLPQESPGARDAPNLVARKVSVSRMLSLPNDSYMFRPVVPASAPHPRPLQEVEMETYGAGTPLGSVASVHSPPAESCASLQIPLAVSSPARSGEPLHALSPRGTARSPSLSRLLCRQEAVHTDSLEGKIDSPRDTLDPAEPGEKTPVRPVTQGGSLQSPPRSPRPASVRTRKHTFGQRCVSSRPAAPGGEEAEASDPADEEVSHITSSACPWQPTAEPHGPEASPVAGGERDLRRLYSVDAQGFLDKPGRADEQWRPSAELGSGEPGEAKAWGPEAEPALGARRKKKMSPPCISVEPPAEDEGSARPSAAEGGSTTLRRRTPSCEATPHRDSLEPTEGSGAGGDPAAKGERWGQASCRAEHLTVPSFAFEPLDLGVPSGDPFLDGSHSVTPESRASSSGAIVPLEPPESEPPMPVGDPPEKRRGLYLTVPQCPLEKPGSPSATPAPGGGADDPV
An asterisk follows results filed as active; . = no result given. Only some compounds are listed: those with a hit (about 7.1% of all), similar ones and a draw of the others.

SMILES	PTEN del growth	bCat KO growth	H69AR growth 86K	HUVEC prolif 384	Fibroblast inh	Cav3 T inh
N#Cc1ccccc1NC(=O)c1ccccc1OCC(=O)Nc1ccc2c(c1)oc1ccccc12	.	.	3.9*	60	90	0.11
O=C(NCCCN1CCOCC1)c1c(O)c2cc(Br)cc(Br)c2[nH]c1=O	.	.	18*	102	100	.
CCC(=O)Nc1c(C#N)c2nc3ccccc3nc2n1C1CCCCC1	65	60	85	98	94	-2
Cc1cc(NCc2ccco2)n2ncnc2n1	93	93	.	.	.	.
COc1nc(NCCN2CCOCC2)nc(Nc2ccccc2)n1	86	94	93	101	96	-0.015
COc1ccc(S(=O)(=O)C(C#N)c2nc3ccccc3nc2N2CCCC(C)C2)cc1 (centres undefined)	94	83	91	76	92	-4.6*
CCOC(=O)c1cc2sc(C)cc2n1CC(=O)NCCc1ccccc1	96	84	27*	82	101	-2
O=c1cc(-c2ccccc2)[nH]c2nc3ccccc3n12	17	21	14*	53	66	0.32
N#Cc1c(NCCO)nc(NCc2ccccc2)c2c1CCN(Cc1ccccc1)C2	55	44	96	68	99	-3.6*
O=[N+]([O-])c1ccc(/C=C2\CCC(C3=CCCC3)=C2N2CCOCC2)cc1	55	49	.	.	.	.
Clc1ccc(C2=CC(c3ccco3)n3ncnc3N2)cc1 (centres undefined)	75	89	77	91	89	-5.6*
COc1ccc(Cl)cc1NC(=O)COC(=O)c1cc(NS(=O)(=O)c2cccs2)ccc1O	94	88	.	.	.	.
CS(=O)(=O)N(CC(=O)Nc1cccc(F)c1)Cc1ccccc1	90	91	87	98	102	-0.23
CC(=O)C1=C(c2ccccc2)OC(N)=C(C#N)C1c1ccccc1C (centres undefined)	74	77	.	.	.	.
COc1ccccc1NS(=O)(=O)c1cccc(C(=O)N/N=C2\CC(=O)CC(C)(C)C2)c1	84	98	.	.	.	.
Cc1cc(C(=O)Nc2sc3c(c2C#N)CCCC3)no1	71	59	27*	80	96	0.16
CN1C(=O)C(Cl)(Cl)C(=O)c2ccccc21	82	78	.	.	.	.
COc1cc2c(cc1NC(=S)Nc1cccc3ccccc13)oc1ccccc12	70	74	.	.	.	-1
Cc1csc(NC(=O)CSc2ncnc3c2cnn3-c2ccccc2Cl)n1	40	34	65	101	87	-5.5*
Cc1ccc2nc(N3CCN(C(=O)c4cccs4)CC3)c(C#N)cc2c1	71	73	63	89	95	-4.8*
O=C(CCC1N=C2c3ccccc3N=C(SCc3ccc(Cl)cc3)N2C1=O)NCc1ccco1 (centres undefined)	69	75	74	76	102	-2.5
COc1ccc(Cl)cc1C(=O)CSc1nc(N)cc(N)n1	102	103	91	98	100	-1.4
CN(C1CCCCC1)S(=O)(=O)c1ccc(NC(=S)NC(=O)c2cccs2)cc1	74	78	.	.	.	-5.7*
CCCOC(=O)c1ccc(Oc2coc3c(CN(CC)CC)c(O)ccc3c2=O)cc1	91	85	.	.	.	.
Cc1[nH]n(-c2ccccc2)c(=O)c1/C=N/O	100	106	.	.	.	0.51
SMILES	PTEN del growth	bCat KO growth	H69AR growth 86K	HUVEC prolif 384	Fibroblast inh	Cav3 T inh
Cc1nn(C2CCS(=O)(=O)C2)c(Cl)c1/C=C/C(=O)OCC(=O)c1cc(C)n(-c2ccc(F)cc2)c1C (centres undefined)	31	19	.	.	.	.
CCOC(=O)C1=C(C)N(CCCC(=O)O)C(=O)NC1c1cccs1 (centres undefined)	.	.	.	.	.	0.21
COc1ccc(C(=O)CSc2nc(C)cc(=O)[nH]2)cc1	102	102	91	100	98	-0.04
Cc1c(C(=O)NC(C(C)C)C(C)C)cccc1[N+](=O)[O-]	88	90	.	.	.	.
O=C(COC(=O)c1ccco1)NC1CCCCC1	103	92	96	99	98	-0.51
O=C(/C=C/c1ccccc1)c1ccc(NC2=NCCCS2)cc1	10	9	.	.	.	.
CCOc1ccccc1NC(=O)CSc1nnc(-c2ccccc2Cl)n1Cc1ccco1	89	96	85	100	99	-7.7*
CCC(=O)NC(NC(=S)Nc1ccc(S(N)(=O)=O)cc1)C(Cl)(Cl)Cl (centres undefined)	109	96	.	.	.	.
Cc1cnc(C(=O)OCC(=O)Nc2ccc(Cl)cc2)cn1	105	102	106	98	95	.
COc1cc2c(C(=O)NCc3ccc4c(c3)OCO4)cn(CC(C)C)c(=O)c2cc1OC	83	85	85	68	42*	1
COc1cccc(Nc2nc(-c3ccc4c(c3)OCCO4)cs2)c1	34	29	37*	73	96	-1.7
c1ccc(-n2ncc3c2ncn2nc(CSc4nc5ccccc5s4)nc32)cc1	.	.	29*	42	62	-0.46
CCC1CCc2c(sc3nc(SCC(=O)NCc4ccco4)n(-c4ccccc4)c(=O)c23)C1 (centres undefined)	79	81	3.0*	38	64	-1.3
COc1ccc(C(=O)Cc2nnc(C)s2)cc1	91	91	.	.	.	.
N#C/C(=C/c1ccc(N2CCCCCC2)o1)c1ccc(Cl)cc1	64	52	101	105	48*	-5.7*
CN(C)CCCNc1ccc(S(N)(=O)=O)cc1[N+](=O)[O-]	92	84	.	.	.	.
CCOc1ccc(C(=O)Nc2cc(-c3nc4ccccc4[nH]3)ccc2Cl)cc1[N+](=O)[O-]	1.2*	1.2*	.	.	.	.
O=C(CN1C(=O)/C(=C\c2ccc(F)cc2)Oc2ccccc21)NCc1ccco1	84	72	.	.	.	.
COc1cccc(-c2ccc(C#N)c(OC(=O)c3ccc(Cl)cc3)n2)c1	108	86	8.9*	88	99	0.26
Cc1cccnc1NC(=O)c1c(O)c2cccc3c2n(c1=O)CCC3	78	88	2.8*	75	96	-1
COc1ccc(N(C(=O)CCl)C(C(=O)NCCc2ccccc2)c2cccs2)cc1 (centres undefined)	0.7*	1.6*	.	.	.	.
O=C1C(Nc2ccccc2)=C(NS(=O)(=O)c2ccccc2)C(=O)c2ccccc21	71	79	.	.	.	.
Cc1ccc(C2=CC(c3cccs3)n3nnnc3N2)cc1 (centres undefined)	71	81	.	.	.	.
CC1(C)COCN1S(=O)(=O)c1ccc(C(=O)Nc2nnc(-c3ccc(Cl)s3)o2)cc1	5	11	.	.	.	.
C=CCN1c2ccccc2[C@]23C[C@@H](C(=O)OC)N(C(=O)NCCC)C2=NC(C(=O)OC)=C(C(=O)OC)[C@H]13	.	.	.	.	.	-1.9
O=C(CSc1ncnc2c1nnn2-c1ccc(F)cc1)N1CCN(c2ccccc2)CC1	.	.	27*	89	98	.
CCOC(=O)c1cc(C#N)c(Oc2cccc(C(F)(F)F)c2)nc1-c1ccccc1	57	73	.	.	.	-4.5*
CCN1C/C(=C/c2ccc(N3CCOCC3)cc2)C(=O)/C(=C/c2ccc(N3CCOCC3)cc2)C1	1.9*	2.2*	.	.	.	.
Cc1cc2cc(CN(Cc3ccc4c(c3)OCO4)C(=O)c3ccco3)c(=O)[nH]c2cc1C	30	42	33*	74	96	-6.3*
CCNc1nc(NCC)n2c(SCC(=O)NC34CC5CC(CC(C5)C3)C4)nnc2n1	95	95	.	.	.	.
